Screens from PubChem BioAssay.
Hits are enriched below; roughly 4.5% of the tested compounds scored in any of these assays.
p97 inhibitor: inhibitors of human p97 ATPase, primary screen, biochemical. Transitional endoplasmic reticulum ATPase (Homo sapiens), P55072. inhibition, % at 8 µM. recombinant p97 ATPase, Kinase-Glo ATP luminescence, 3 h. AID 1481, 2009. 220,000 compounds, 0.42% hits; in the data active means inhibition above about 15%;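 further: 0% = DMSO vehicle and 100% = wells lacking enzyme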
UPR XBP1 act: activators of adaptive XBP1 UPR arm, primary screen, cell-based, CHO-XBP1 luciferase reporter, luminescence, uHTS; IRE1-XBP1 UPR activation; percent of tunicamycin response, DMSO as zero; activation, % at 20 µM; 330,000 compounds, 0.33% hits; AID 463104, 2010;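 active means versus positive control, 20 µM dose yields 30% or more activation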;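 further: 100% = tunicamycin at 10 µg/mL and 0% = DMSO only wells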
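Material: CHO cell line with stable XBP1 luciferase reporter; schedule: 16-18 h cell attachment at 37 °C, then 6 h compound exposure; signal: glow luminescence from Steady-Glo reagent; medium: serum-containing F12 medium, 10% FBS; benchmarks: tunicamycin 10 µg/mL and vehicle-only wells; read-out: percent activation relative to tunicamycin reference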
UPR CHOP act: activators of apoptotic CHOP UPR arm, primary screen, cell-based, CHO-CHOP luciferase reporter, luminescence, uHTS; UPR activation; percent of tunicamycin response over DMSO baseline; activation, % at 10 µM; 330,000 compounds, 0.34% hits; AID 449763, 2010;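 active means at 10 µM dose, activation of 40% or more, normalized to positive control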;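 further: 100% = tunicamycin at 10 µg/mL and 0% = DMSO alone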
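assay system = CHO CHOP reporter cells | amount = 500 CHO-CHOP cells per well | buffer or medium = F12 with 10% FBS | incubation = 16-18 h cell attachment, then 6 h compound exposure, 37 °C | detection = luminescence read with Steady-Glo | read-out = percent activation relative to tunicamycin control | controls = tunicamycin high control, DMSO low control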
HCV NS3 hel inh: inhibitors of HCV NS3 helicase, primary screen, biochemical, Cy5 molecular beacon fluorescence | Hepatitis C virus NS3 helicase | NS3 helicase DNA unwinding | inhibition, % at 10.9 µM | 290,000 compounds, 0.56% hits;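 active means inhibition above the mean of all tested compounds plus 3 SD, set per campaign, cut at about 35% in these data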;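 further: 0% = DMSO wells and 100% = thioflavine S control wells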
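assay system = NS3 helicase fragment of HCV | buffer or medium = MOPS pH 6.5, MgCl2, DTT, Tween20, BSA | timing = 60 min unwinding reaction at 25 °C after ATP addition | signal = Cy5 beacon fluorescence read at start and 1 h | read-out basis = % inhibition of unwinding | control set = low DMSO, high thioflavine S at 110 µM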
CHOP inh: inhibitors of CHOP promoter induction, primary screen, cell-based, unfolded protein response, luciferase reporter. CHO-K1 CHOP-promoter luciferase, tunicamycin-induced, 15-18 h. inhibition, % at 10 µM. 220,000 compounds, 3.8% hits. AID 2732, 2010;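 active means compounds that reduced the stress-induced luciferase reporter signal by more than about 70% of percent inhibition, limit read from the data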;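 further: 0% = tunicamycin plus vehicle and 100% = wells without tunicamycin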
PfM18AAP inh: PfM18AAP inhibitors, malaria aminopeptidase, primary screen, biochemical, QFRET, recombinant enzyme | M18 aspartyl aminopeptidase (Plasmodium falciparum 3D7) | H-Glu-NHMec fluorogenic cleavage | inhibition, % at 7.35 µM | 290,000 compounds, 1.2% hits;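 active means inhibition above the campaign mean inhibition over all tested compounds plus 3 SD, cut at about 28% in these data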;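 further: 0% = plate median of test compound wells and 100% = 2 mM ZnCl2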
CHOP confirm: retest of CHOP induction inhibitors, confirmation, cell-based. shares compounds with CHOP inh. AID 504437, 2011. CHO-CHOP promoter luciferase reporter, tunicamycin-induced, luminescence. inhibition, % at 10 µM. 2,100 compounds, 45% hits;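 active means mean of three repeat readings of reporter signal inhibition above a set limit, cut at about 70% in these data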;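 further: 0% = tunicamycin plus vehicle and 100% = wells lacking tunicamycin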
* marks the source's active call; other numbers are inactive results; x = not tested or not shown.

SMILES	p97 inhibitor	UPR XBP1 act	UPR CHOP act	HCV NS3 hel inh	CHOP inh	PfM18AAP inh	CHOP confirm
Cn1cc(C(CO)Cc2ccccc2)c2ccccc21 (centres undefined)	x	-1	2	x	x	x	x
O=C(NCc1ccccc1Cl)C1CCCN(S(=O)(=O)c2cccc3nonc23)C1 (centres undefined)	x	-8	0	6	x	2	x
COc1cc(OC)cc(C(=O)Nc2ccc(N3CCOCC3)cc2N2CCOCC2)c1	x	-1	-2	x	x	x	x
O=C(Nc1nc(-c2ccccc2)cs1)c1cccc([N+](=O)[O-])c1	0	7	3	-8	-10	11	x
Cc1ccc(NC(=O)Cn2c(=O)n(CCCCC(=O)NCc3ccco3)c(=O)c3ccccc32)cc1	6	-3	2	-5	13	4	x
O=c1/c(=C\c2cccc(O)c2)sc2nc(-c3ccccc3)c(-c3ccccc3)n12	6	0	2	0	99*	-1	21
O=C(CN1CCN(c2ncc(C(F)(F)F)cc2Cl)CC1)NCCNc1ncc(C(F)(F)F)cc1Cl	-5	-4	-3	4	101*	0	106*
O=Cc1s/c(=N\S(=O)(=O)c2ccccc2)n(CCCCl)c1Cl	4	x	x	2	107*	-6	112*
CC(C)COc1ccc(C(=O)Nc2ccc(NC(=O)c3ccco3)c(Cl)c2)cc1	-6	6	-2	-15	101*	-26	69
Cc1ccccc1CS(=O)(=O)c1nnc([C@H](Cc2ccccc2)NC(=O)OC(C)(C)C)o1	2	-7	-5	-3	112*	-90	136*
Oc1ccc(F)cc1-c1cc(-c2ccc3c(c2)OCCO3)n[nH]1	1	1	2	-9	99*	5	4
CC(C)(C)c1ccc(-c2n[nH]c(=S)n2C2CCCC2)cc1	3	0	0	1	107*	-7	121*
COc1ccc(C(=O)NC(=O)Nc2cc(C)ccn2)cc1	-8	-9	-9	-3	105*	-3	103*
O=C(CSc1ccc2nnc(-c3cccc(F)c3)n2n1)N1CCCc2ccccc21	-6	1	0	4	105*	-1	33
CC1=NN(c2ccccc2)C(=O)/C1=C/c1c(C)[nH]n(-c2ccc(C)cc2)c1=O	x	-1	0	x	x	x	x
Cc1c(C(=O)OCC(=O)N2CC(=O)Nc3ccccc32)oc2ccc(Br)cc12	3	12	0	4	104*	-5	1
CC(C)=C1C2CCC1C(C(=O)Nc1sc(C)c(-c3ccc(C(C)C)cc3)c1C(N)=O)C2C(=O)O (centres undefined)	-4	-6	0	-7	103*	-2	100*
O=c1c2c([N+](=O)[O-])cc([N+](=O)[O-])cc2sn1-c1ccc(Br)cc1	2	-1	2	22	97*	25	12
Cc1nn(-c2ccccc2)c(C)c1/C=N/n1c(-c2ccc(Cl)cc2)n[nH]c1=S	7	9	0	-3	103*	2	48
Cc1ccccc1NC(=O)Cc1nc(COC(=O)c2ccc(S(C)(=O)=O)c([N+](=O)[O-])c2)cs1	x	-6	-9	x	x	x	x
COc1ccc(OC(=O)COc2ccc(C)cc2)cc1	2	-2	-2	2	22	6	x
O=C(CNC(=O)c1ccc(Cl)cc1Cl)OCN1C(=O)c2ccccc2C1=O	x	-2	0	x	x	x	x
Cc1c(C(=O)N/N=C/c2ccc(Cl)cc2)[nH]c2ccc(Cl)cc12	-4	17	1	0	98*	2	19
NCCCNC(=O)c1cc2ccccc2[nH]1	4	-1	-1	2	107*	-4	11
COc1cc([N+](=O)[O-])ccc1NC(=O)CSc1nncn1-c1cccnc1	x	-5	1	-5	x	4	x
SMILES	p97 inhibitor	UPR XBP1 act	UPR CHOP act	HCV NS3 hel inh	CHOP inh	PfM18AAP inh	CHOP confirm
C(=C1/CCCC2=C1Nc1ncnn1C2c1ccccc1)/c1ccccc1 (centres undefined)	3	-8	6	-11	112*	-3	58
O=C(CCNC(=O)c1ccc([N+](=O)[O-])cc1)Nc1cccc(S(=O)(=O)N2CCOCC2)c1	x	2	-1	x	x	x	x
O=C(C1CCCC1)N1CCN(S(=O)(=O)c2cccc(Cl)c2Cl)CC1	x	-4	3	0	x	-7	x
Fc1c(F)c(C(F)(F)F)c(F)c(F)c1N/N=C\c1cccs1	-6	4	12	6	101*	-19	89*
COCc1nnc(NC(=O)CCN2C(=O)c3ccccc3C2=O)s1	6	1	-3	7	99*	-1	10
CCCCNC(=O)C1CCC(CNc2nc(=S)[nH]c3ccccc23)CC1 (centres undefined)	0	0	3	0	23	4	x
C=CCn1c(SCC(=O)Nc2ccc(-c3nc4ccc(C)cc4s3)cc2)nnc1-c1ccccc1	-4	x	x	21	100*	-7	70*
O=C(NNc1c2ccccc2nc2ccccc12)c1ccccc1O	10	3	2	1	18	-5	x
COc1ccccc1C(=O)NCC(c1cccs1)N1CCc2ccccc21 (centres undefined)	x	-2	2	x	x	x	x
Cc1ccc(C(=O)CN2/C(=C(\O)c3ccccc3)C(=O)c3ccccc3S2(=O)=O)c(C)c1	6	5	-1	27	106*	-14	28
CCOC(=O)CNC(=S)SC	7	-2	-2	-8	8	0	x
Cc1nn(CCOc2cccc(Br)c2)c(C)c1[N+](=O)[O-]	-8	-1	1	12	25	1	x
COC(=O)c1cn[nH]c1NC(=S)Nc1ccc(Cl)c(Cl)c1	0	-2	3	0	97*	-6	24
COCc1ccc(C(=O)N2CCCC(Nc3ccc(F)c(F)c3)C2)s1 (centres undefined)	x	-3	0	0	x	-6	x
CC1CCC(n2c(=S)[nH]c3ccccc3c2=O)CC1 (centres undefined)	-1	4	3	4	103*	4	104*
COc1ccc(CN(C)C2c3ccccc3-c3ccccc32)cc1	-4	-2	0	0	106*	-4	5
